Test results as given in ChEMBL document CHEMBL1157813, “Novel irreversible fluorescent probes targeting the 18 kDa translocator protein: synthesis and biological characterization” (J Med Chem, 2010).
Calls of active or inactive are those of the source. The calls are words filed in the database; no cut-off is given here.

Legend:
Translocator protein [1] = target: T1, Translocator protein (Rattus norvegicus, UniProt P16257); assay: Displacement of [3H]Ro5-4864 from TSPO in rat kidney mitochondrial membrane; format: cell membranes
Outline: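 IC50 and Ki taken from displacement curves. Bound radioactivity expressed as percent of specific binding. Triplicate determinations pooled from three independent experiments.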

[2] = target: Translocator protein (Rattus norvegicus) (UniProt P16257); assay: Displacement of [3H]Ro5-4864 from TSPO in rat kidney mitochondrial membrane at 1 to 1000 nM; format: cell membranes; settings: TDE = time-dependent effect
Outline: (§1)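 Rat kidney membranes preincubated with ligand (1 nM to 1 μM) for 0, 10, 30, 60, 90 or 180 min in binding buffer. Stopped with ice-cold 50 mM Tris/HCl pH 7.4, centrifuged 13000g 15 min at 4 °C, pellets washed twice. Residual [3H]Ro 5-4864 binding then measured at 65 μg protein/tube. ln B/B0 plotted against time. Kd and K2 taken from a 1/Kobs vs 1/[D] plot. Duplicates, three experiments.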

[3] = target: Translocator protein (Rattus norvegicus) (UniProt P16257); assay: Displacement of [3H]Ro5-4864 from TSPO in rat kidney mitochondrial membrane after 180 mins; format: cell membranes; outline: as §1
Translocator protein [4] = target: T1, Translocator protein; assay: Irreversible binding affinity to TSPO in rat kidney mitochondrial membrane; format: cell membranes; outline: as §1
[5] = target: Translocator protein (Homo sapiens) (UniProt P30536); assay: Irreversible binding affinity to TSPO in human U87MG cells at 100 to 500 nM after 20 mins in presence of 10 uM Ro5-4864; format: cell-based; settings: U-87MG ATCC
Outline: (§2)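 U87MG cells grown in RPMI 1640 with 10% FBS, seeded at 4 × 10^4 cells/well for 24 h. Some wells pretreated with 10 μM Ro 5-4864, then given probe (100, 250, 500 nM) for 20 or 90 min at 37 °C, 5% CO2. Four washes in medium with cysteine, then PBS. Fluorescence read at Ex 485/Em 535 nm. Mean ± SEM, at least three experiments in duplicate.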

[6] = target: Translocator protein (Homo sapiens) (UniProt P30536); assay: Irreversible binding affinity to TSPO in human U87MG cells at 100 to 500 nM after 90 mins in presence of 10 uM Ro5-4864; format: cell-based; settings: U-87MG ATCC; outline: as §2

T1 sequence (P16257 whole entry, looked up): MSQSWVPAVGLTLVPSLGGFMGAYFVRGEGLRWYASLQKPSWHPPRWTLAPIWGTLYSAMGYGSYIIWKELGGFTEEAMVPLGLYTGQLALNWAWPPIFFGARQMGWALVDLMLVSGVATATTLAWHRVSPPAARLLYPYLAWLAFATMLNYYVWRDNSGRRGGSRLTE
Sequence of Translocator protein (Rattus norvegicus) (P16257 whole entry, looked up): as above
Sequence of Translocator protein (Homo sapiens) (P30536 whole entry): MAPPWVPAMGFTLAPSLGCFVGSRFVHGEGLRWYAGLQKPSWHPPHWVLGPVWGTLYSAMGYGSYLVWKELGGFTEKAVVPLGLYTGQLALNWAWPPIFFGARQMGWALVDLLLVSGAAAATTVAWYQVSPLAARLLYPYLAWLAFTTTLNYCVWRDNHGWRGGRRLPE

| IC50 (Translocator protein [1]) [nM] | Ki (Translocator protein [1]) [nM] | Activity [2] | Activity [3] | Kd (Translocator protein [4]) [nM] | Activity [5] | Activity [6] | SMILES |
| --- | --- | --- | --- | --- | --- | --- | --- |
| 45.6 | 37.9 | tde | Dose-dependent effect | 3.17 | – | – | CCCN(CCC)C(=O)C(=O)c1c(-c2ccccc2)[nH]c2ccc(N=C=S)cc12 |
| 59.7 | 49.5 | tde | Dose-dependent effect | 5.07 | – | – | CCCCCCN(CCCCCC)C(=O)C(=O)c1c(-c2ccccc2)[nH]c2ccc(N=C=S)cc12 |
| 42.2 | 37.6 | tde | Dose-dependent effect | 8.31 | inactive | Active | O=C(NCCCCCCNc1ccc([N+](=O)[O-])c2nonc12)C(=O)c1c(-c2ccccc2)[nH]c2ccc(N=C=S)cc12 |
